Data on seven compounds can be found in ChEMBL document CHEMBL1150393, “Evaluation of radiolabeled (hetero)aromatic analogues of N-(2-diethylaminoethyl)-4-iodobenzamide for imaging and targeted radionuclide therapy of melanoma” (J Med Chem, 2008).

Series [1] is described as follows: Biodistribution in intestinal content of C57BL/6 mouse bearing mouse B16-F0 cells at 0.74 to 0.92 MBq, iv after 3 hrs. Format: ADME, organism-based. To be noted: in vivo. The gist of the method:
(§1)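 Male C57BL6 mice with s.c. left-flank B16-F0 melanoma (5 × 10⁵ cells in PBS). Two mice per time point frozen in liquid nitrogen after CO₂ sacrifice. Eight 40 µm whole-body cryosections per mouse read by multiwire proportional counter. cpm/mm² converted to kBq/g and expressed as %ID/g.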

Series [2] is described as follows: Ratio of drug level in tumor to liver of C57BL/6 mouse bearing mouse B16-F0 cells at 0.74 to 0.92 MBq, iv after 3 hrs. The series is classed as ADME, organism-based. To be noted: in vivo. The gist of the method:
(§2)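 Tumour and organ radioactive concentrations came from whole-body cryosection counting (40 µm slices, eight per mouse, two mice per time) after tail-vein injection of the [¹²⁵I]-labelled compound (0.1 µmol) into male C57BL6 mice bearing s.c. B16-F0 melanoma. Each value is the ratio of the tumour concentration to the organ concentration.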

Series [3] is described as follows: Biodistribution in Stomach content of C57BL/6 mouse bearing mouse B16-F0 cells at 0.74 to 0.92 MBq, iv after 1 hr. The series is classed as ADME, organism-based. To be noted: in vivo. The gist of the method: as §1
A further series concerns Kidney. In words: Biodistribution in kidney of C57BL/6 mouse bearing mouse B16-F0 cells at 0.74 to 0.92 MBq, iv after 1 hr. The series is classed as ADME, organism-based. To be noted: in vivo. The gist of the method:
as §1

Series [4] in a line: Biodistribution in Stomach content of C57BL/6 mouse bearing mouse B16-F0 cells at 0.74 to 0.92 MBq, iv after 3 hrs. Format: ADME, organism-based. Conditions: in vivo. The gist of the method:
as §1

Series [5] is described as follows: Biodistribution in tumor of C57BL/6 mouse bearing mouse B16-F0 cells at 0.74 to 0.92 MBq, iv after 3 hrs. The series is classed as ADME, organism-based, Neoplasm. To be noted: in vivo. The gist of the method:
(§3)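 [¹²⁵I]-labelled compound given iv by tail vein (0.1 µmol per mouse) to male C57BL6 mice bearing s.c. B16-F0 flank tumours (5 × 10⁵ cells in PBS). Two mice per time point were killed by CO₂, frozen in liquid nitrogen and cut into 40 µm cryosections, eight slices per mouse. Slice radioactivity was read on a multiwire proportional counter, converted to kBq/g and reported as %ID/g.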

A further series has as its system Lung. The experiment in a line: Biodistribution in lung of C57BL/6 mouse bearing mouse B16-F0 cells at 0.74 to 0.92 MBq, iv after 1 hr. The series is classed as ADME, organism-based. Conditions: in vivo. The gist of the method:
as §1

Series [6] can be described thus: Biodistribution in tumor of C57BL/6 mouse bearing mouse B16-F0 cells at 0.74 to 0.92 MBq, iv after 1 hr. The series is classed as ADME, organism-based, Neoplasm. To be noted: in vivo. The gist of the method: as §3
A short description of series [7]: Biodistribution in tumor of C57BL/6 mouse bearing mouse B16-F0 cells at 0.74 to 0.92 MBq, iv after 24 hrs. The series is classed as ADME, organism-based, Neoplasm. Conditions: in vivo. The gist of the method: as §3
Another series deals with Spleen. The experiment in a line: Biodistribution in spleen of C57BL/6 mouse bearing mouse B16-F0 cells at 0.74 to 0.92 MBq, iv after 1 hr. Conditions: in vivo. The series is classed as ADME, organism-based. The gist of the method: as §3
Series [8] is described as follows: Biodistribution in uvea of C57BL/6 mouse bearing mouse B16-F0 cells at 0.74 to 0.92 MBq, iv after 6 hrs. The series is classed as ADME, organism-based, Uveal tract. To be noted: in vivo. The gist of the method:
as §3

Series [9] can be described thus: Ratio of drug level in tumor to liver of C57BL/6 mouse bearing mouse B16-F0 cells at 0.74 to 0.92 MBq, iv after 1 hr. To be noted: in vivo. The series is classed as ADME, organism-based. The gist of the method:
as §2

The nature of series [10]: Ratio of drug level in tumor to lung of C57BL/6 mouse bearing mouse B16-F0 cells at 0.74 to 0.92 MBq, iv after 1 hr. To be noted: in vivo. The series is classed as ADME, organism-based. The gist of the method:
as §2

Series [11] in a line: Biodistribution in uvea of C57BL/6 mouse bearing mouse B16-F0 cells at 0.74 to 0.92 MBq, iv after 3 hrs. The series is classed as ADME, organism-based, Uveal tract. Conditions: in vivo. The gist of the method: as §3
Series [12] in a line: Biodistribution in uvea of C57BL/6 mouse bearing mouse B16-F0 cells at 0.74 to 0.92 MBq, iv after 24 hrs. Format: ADME, organism-based, Uveal tract. To be noted: in vivo. The gist of the method:
as §3

The nature of series [13]: Biodistribution in tumor of C57BL/6 mouse bearing mouse B16-F0 cells at 0.74 to 0.92 MBq, iv after 72 hrs. The series is classed as ADME, organism-based, Neoplasm. Conditions: in vivo. The gist of the method: as §3
Series [14] deals with Liver. In words: Biodistribution in liver of C57BL/6 mouse bearing mouse B16-F0 cells at 0.74 to 0.92 MBq, iv after 1 hr. The series is classed as ADME, organism-based. Conditions: in vivo. The gist of the method:
as §1

Series [15] is described as follows: Biodistribution in tumor of C57BL/6 mouse bearing mouse B16-F0 cells at 0.74 to 0.92 MBq, iv after 6 hrs. To be noted: in vivo. The series is classed as ADME, organism-based, Neoplasm. The gist of the method:
as §3

Series [16] can be described thus: Biodistribution in intestinal content of C57BL/6 mouse bearing mouse B16-F0 cells at 0.74 to 0.92 MBq, iv after 6 hrs. Format: ADME, organism-based. To be noted: in vivo. The gist of the method: as §1
Series [17] concerns Muscle tissue. The experiment in a line: Biodistribution in muscle of C57BL/6 mouse bearing mouse B16-F0 cells at 0.74 to 0.92 MBq, iv after 3 hrs. The series is classed as ADME, organism-based. Conditions: in vivo. The gist of the method:
as §1

Series [18] is described as follows: Biodistribution in Stomach content of C57BL/6 mouse bearing mouse B16-F0 cells at 0.74 to 0.92 MBq, iv after 6 hrs. Format: ADME, organism-based. Conditions: in vivo. The gist of the method: as §1
Series [19] is described as follows: Biodistribution in uvea of C57BL/6 mouse bearing mouse B16-F0 cells at 0.74 to 0.92 MBq, iv after 1 hr. Format: ADME, organism-based, Uveal tract. To be noted: in vivo. The gist of the method:
as §3

The next series concerns Blood. The experiment in a line: Biodistribution in blood of C57BL/6 mouse bearing mouse B16-F0 cells at 0.74 to 0.92 MBq, iv after 1 hr. The series is classed as ADME, organism-based. To be noted: in vivo. The gist of the method: as §1
A short description of series [20]: Biodistribution in uvea of C57BL/6 mouse bearing mouse B16-F0 cells at 0.74 to 0.92 MBq, iv after 72 hrs. Format: ADME, organism-based, Uveal tract. Conditions: in vivo. The gist of the method: as §3
A further series relates to Pancreas. In words: Biodistribution in pancreas of C57BL/6 mouse bearing mouse B16-F0 cells at 0.74 to 0.92 MBq, iv after 1 hr. Format: ADME, organism-based. Conditions: in vivo. The gist of the method: as §1
Series [21] can be described thus: Biodistribution in intestinal content of C57BL/6 mouse bearing mouse B16-F0 cells at 0.74 to 0.92 MBq, iv after 24 hrs. The series is classed as ADME, organism-based. Conditions: in vivo. The gist of the method:
as §1

The subject of series [22] is Muscle tissue. The experiment in a line: Biodistribution in muscle of C57BL/6 mouse bearing mouse B16-F0 cells at 0.74 to 0.92 MBq, iv after 1 hr. To be noted: in vivo. Format: ADME, organism-based. The gist of the method: as §1
A short description of series [23]: Drug excretion in mouse B16-F0 cells bearing C57BL/6 mouse urine at 0.74 to 0.92 MBq, iv after 72 hrs. Format: ADME, organism-based. Conditions: in vivo. The gist of the method: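 Urine was collected from two B16-F0 tumour-bearing C57BL6 mice for up to 72 h after iv tail-vein injection of the [¹²⁵I]-labelled compound (0.1 µmol). Samples were counted to give cumulative urinary excretion as %ID.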

The test system of series [24] is Liver. The experiment in a line: Biodistribution in liver of C57BL/6 mouse bearing mouse B16-F0 cells at 0.74 to 0.92 MBq, iv after 3 hrs. The series is classed as ADME, organism-based. To be noted: in vivo. The gist of the method: as §1
A short description of series [25]: Partition coefficient, log P in phosphate buffer solution at pH 7.4. Format: physicochemical. The gist of the method:
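Shake-flask partition: 50 µM [¹²⁵I]-labelled compound in phosphate buffer pH 7.4 was mixed with 2 mL n-octanol. Each phase was γ-counted, P was taken as the octanol/buffer activity ratio, and log P was reported.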

Series [26] in a line: Biodistribution in intestinal content of C57BL/6 mouse bearing mouse B16-F0 cells at 0.74 to 0.92 MBq, iv after 1 hr. The series is classed as ADME, organism-based. To be noted: in vivo. The gist of the method:
as §1

Series [27] is described as follows: Binding affinity to melanin in water. Set-up: concentration or dose not given beside the values. Conditions: tested as the 125I-labelled form.
Series [28] can be described thus: Binding affinity to melanin in phosphate buffer solution. Set-up: concentration or dose not given beside the values. To be noted: tested as the 125I-labelled form.

Turning to `CCN(CC)CCNC(=O)c1cn2cc([125I])ccc2n1.Cl.Cl`, the Drug uptake in [1] came out at 78.03 % ID/g; in series [3], 4.55 % ID/g; in the series on Kidney, 2.99 % ID/g; in series [4], 5.19 % ID/g; in series [5], 7.1 % ID/g; in the series on Lung, 2.42 % ID/g. Further, the Drug uptake in series [6] was 5.7 % ID/g; in series [7], 8 % ID/g; in the series with Spleen, 13.07 % ID/g; in series [8], 26.81 % ID/g; in series [11] it was 19.18 % ID/g; in series [12], 11.54 % ID/g. In addition, the Drug uptake in series [13] is 2.7 % ID/g; in the series on Liver [14] it was 3.97 % ID/g; in series [15], 8.1 % ID/g; in [16], 56.39 % ID/g; with Muscle tissue [17], 0.09 % ID/g; in [18], 16.57 % ID/g. Further, the Drug uptake in series [19] came out at 17.43 % ID/g; with Blood it was 0.68 % ID/g; in series [20], 9.55 % ID/g; in the series on Pancreas it was 7.52 % ID/g; in [21], 2.68 % ID/g; with Muscle tissue [22], 0.51 % ID/g. Besides, the Drug uptake with Liver [24] is 0.99 % ID/g; in series [26], 9.48 % ID/g. The figures for the Ratio in [2], in series [9] and in series [10] were 7.21, 1.43 and 2.34, respectively. Moreover, the Activity in [23] is 36.8%. For the same compound, the log distribution coefficient (logD) in series [25] was determined as 0.71.

Consider `CCN(CC)CCNC(=O)c1cc2cc(I)ccc2[nH]1`, for which the Activity worked out at 79.8% in series [27] and 43.1% in series [28].

As for `CCN(CC)CCNC(=O)c1ccc2cc(I)ccc2n1`, the Activity in series [27] worked out at 87.4%; in [28], 43.2%.

Regarding `CCN(CC)CCNC(=O)c1ccc(I)cc1`, the Drug uptake is 9.1 % ID/g in series [5], 3.7 % ID/g in series [7], 0.8 % ID/g in series [13] and 7.7 % ID/g in series [15]. In addition, the Activity in series [23] is recorded as 83.1%.

Regarding `CCN(CC)CCNC(=O)c1cc2cc(I)ccc2o1`, the Activity turned out to be 87% in [27] and 45.2% in [28].

Consider `CCN(CC)CCNC(=O)c1cn2cc(I)ccc2n1`, for which the Activity in series [27] was 75.3%; in [28], 11.6%.

As to `CCN(CC)CCNC(=O)c1c[nH]c2ccc(I)cc2c1=O`, the Activity is 86.7% in series [27] and 59% in series [28].
